Source: ChEMBL document CHEMBL3621143, “Discovery of BMS-641988, a Novel Androgen Receptor Antagonist for the Treatment of Prostate Cancer” (ACS Med Chem Lett, 2015)
Activity calls are given as the source filed them. The calls are words filed in the database; no cut-off is given here.

What was measured:
Androgen receptor [1] = target: T1, Androgen receptor (Homo sapiens, UniProt P10275); assay: Displacement of [3H]-DHT from androgen receptor in human MDA-MB-453 cells after 90 mins by TopCount analysis; type: cell-based
T1 sequence (P10275 whole entry): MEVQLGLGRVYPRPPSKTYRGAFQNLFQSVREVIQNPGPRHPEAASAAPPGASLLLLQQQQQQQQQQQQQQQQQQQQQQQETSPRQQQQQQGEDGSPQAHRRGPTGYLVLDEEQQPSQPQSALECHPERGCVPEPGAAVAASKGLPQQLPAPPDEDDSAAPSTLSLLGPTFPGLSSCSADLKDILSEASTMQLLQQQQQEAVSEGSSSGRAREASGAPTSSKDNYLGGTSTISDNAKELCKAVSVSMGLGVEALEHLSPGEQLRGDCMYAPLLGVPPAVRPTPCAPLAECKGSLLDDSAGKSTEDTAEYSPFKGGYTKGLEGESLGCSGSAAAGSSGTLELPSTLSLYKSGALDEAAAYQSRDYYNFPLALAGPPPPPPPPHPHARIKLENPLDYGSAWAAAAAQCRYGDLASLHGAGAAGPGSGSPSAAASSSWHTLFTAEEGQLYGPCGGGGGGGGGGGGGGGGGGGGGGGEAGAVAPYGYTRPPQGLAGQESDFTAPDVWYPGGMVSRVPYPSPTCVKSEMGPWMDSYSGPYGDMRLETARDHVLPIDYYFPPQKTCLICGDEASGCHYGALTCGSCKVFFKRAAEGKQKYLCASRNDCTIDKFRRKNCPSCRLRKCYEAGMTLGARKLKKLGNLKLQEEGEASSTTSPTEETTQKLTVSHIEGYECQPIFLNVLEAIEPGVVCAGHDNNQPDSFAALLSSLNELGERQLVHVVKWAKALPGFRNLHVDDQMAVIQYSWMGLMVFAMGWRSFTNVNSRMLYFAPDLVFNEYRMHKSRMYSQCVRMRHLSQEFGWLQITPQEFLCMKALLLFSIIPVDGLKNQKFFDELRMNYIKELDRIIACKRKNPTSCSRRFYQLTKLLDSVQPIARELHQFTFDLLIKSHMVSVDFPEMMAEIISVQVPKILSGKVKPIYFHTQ

Androgen receptor [2] = target: T1, Androgen receptor; assay: Antagonist activity at androgen receptor in human MDA-MB-453 cells assessed as inhibition of DHT-induced PSA expression by alkaline phosphatase reporter gene assay; type: cell-based
[3] = Plasma concentration in immature Sprague-Dawley rat prostate weight model at 10 mg/kg, po qd administered for 4 days measured 2 hrs post last dose on day 4; type: ADME, organism-based
In short: (§1)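 Immature rat prostate weight model, oral dosing once daily at 1 or 10 mg/kg for 4 days. Plasma drug concentration (µM) measured 2 hours post-dose on day 4, n=3.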

Rattus norvegicus [4] = assay: In vivo antagonist activity at androgen receptor in immature Sprague-Dawley rat prostate weight model assessed as testosterone propionate-induced weight of seminal vesicles over full body weight at 10 mg/kg, po qd administered for 4 days; type: functional; parameters: scale not given: the % may be the effect or the level left
In short: (§2)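 Immature rat prostate weight PK/PD model. Oral dosing once daily at 1 or 10 mg/kg for 4 days. Seminal vesicle weight expressed as % of full body weight, n=3, scaled so testosterone-treated control = 100% and sham = 10%.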

Rattus norvegicus [5] = assay: In vivo antagonist activity at androgen receptor in immature Sprague-Dawley rat prostate weight model assessed as testosterone propionate-induced weight of seminal vesicles over full body weight at 1 mg/kg, po qd administered for 4 days; type: functional; parameters: scale not given: the % may be the effect or the level left; in short: as §2
[6] = Plasma concentration in immature Sprague-Dawley rat prostate weight model at 1 mg/kg, po qd administered for 4 days measured 2 hrs post last dose on day 4; type: ADME, organism-based; in short: as §1
[7] = Protein binding in mouse serum; type: ADME, cell-free; conditions: read-out: PB
CWR22 [8] = assay: Antitumor activity against human CWR22 cells in Balb/c athymic (nu/nu) mouse CWR22-BMSLD1 prostate cancer xenograft model assessed as tumor growth inhibition at 150 mg/kg, po qd administered for 35 days measured from day 10 to 35 during compound dosing; type: functional, organism-based
In short: (§3)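 CWR22-BMSLD1 human prostate cancer xenograft. Oral once-daily dosing at 90 mg/kg for 45 days, or at 150 mg/kg for 35 days, with a vehicle group. Median tumor volume (mm3) tracked against days post implant.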

CWR22 [9] = assay: Antitumor activity against human CWR22 cells in Balb/c athymic (nu/nu) mouse CWR22-BMSLD1 prostate cancer xenograft model assessed as tumor growth inhibition at 150 mg/kg, po qd measured for 10 days during compound dosing; type: functional, organism-based; in short: as §3

Row | Structure (SMILES) | Ki (Androgen receptor [1]) | IC50 (Androgen receptor [2]) | concentration at 2 h [3] | Activity (Rattus norvegicus [4]) | Activity (Rattus norvegicus [5]) | concentration at 2 h [6] | fraction unbound [7] | TGI (CWR22 [8]) | TGI (CWR22 [9])
1 | CC(C)OC(=O)[C@@H]1C[C@]2(C)O[C@]1(C)[C@@H]1C(=O)N(c3ccc(C#N)c(C(F)(F)F)c3)C(=O)[C@@H]12 | 0.023 µM | 0.022 µM |  |  |  |  |  |  | 
2 | C[C@]12O[C@@](C)(C[C@H]1N)[C@H]1C(=O)N(c3ccc(C#N)c(C(F)(F)F)c3)C(=O)[C@H]12 | 0.031 µM | 0.06 µM | 480 nM | 89% | 89% | 80 nM |  |  | 
3 | CNS(=O)(=O)N[C@@H]1C[C@]2(C)O[C@]1(C)[C@@H]1C(=O)N(c3ccc(C#N)c(C(F)(F)F)c3)C(=O)[C@@H]12 | 0.05 µM | 0.034 µM | 230 nM | 36% | 89% | 10 nM |  |  | 
4 | CN(C(=O)[C@@H]1C[C@]2(C)O[C@]1(C)[C@@H]1C(=O)N(c3ccc(C#N)c(C(F)(F)F)c3)C(=O)[C@@H]12)c1ccccc1 | 0.05 µM | 0.034 µM | 12000 nM | 43% | 88% | 1800 nM |  |  | 
5 | C[C@]12O[C@@](C)(C[C@H]1C(=O)O)[C@H]1C(=O)N(c3ccc(C#N)c(C(F)(F)F)c3)C(=O)[C@H]12 | 1.6 µM | > 5 µM |  |  |  |  |  |  | 
6 | C[C@]12O[C@@](C)(C[C@H]1NS(=O)(=O)c1ccccc1F)[C@H]1C(=O)N(c3ccc(C#N)c(C(F)(F)F)c3)C(=O)[C@H]12 | 0.001 µM | 0.01 µM | 1900 nM | 24% | 56% | 160 nM |  |  | 
7 | C[C@]12O[C@@](C)(C[C@H]1NS(C)(=O)=O)[C@H]1C(=O)N(c3ccc(C#N)c(C(F)(F)F)c3)C(=O)[C@H]12 | 0.012 µM | 0.02 µM | 4000 nM | 26% | 64% | 290 nM |  |  | 
8 | CCC(=O)N[C@@H]1C[C@]2(C)O[C@]1(C)[C@@H]1C(=O)N(c3ccc(C#N)c(C(F)(F)F)c3)C(=O)[C@@H]12 | 0.003 µM | 0.023 µM | 190000 nM | 34% | 87% | 24000 nM | < 0.01 |  | 
9 | CC(O)(CS(=O)(=O)c1ccc(F)cc1)C(=O)Nc1ccc(C#N)c(C(F)(F)F)c1 (stereo not drawn) [BICALUTAMIDE] |  |  | 9500 nM | 41% | 69% | 2300 nM |  | inactive | Active
10 | C[C@]12O[C@@](C)(C[C@H]1NS(=O)(=O)c1ccccc1)[C@H]1C(=O)N(c3ccc(C#N)c(C(F)(F)F)c3)C(=O)[C@H]12 | 0.01 µM | 0.001 µM | 2400 nM | 31% | 63% | 230 nM |  |  | 
11 | C[C@]12O[C@@](C)(C[C@H]1NS(=O)(=O)c1cccnc1)[C@H]1C(=O)N(c3ccc(C#N)c(C(F)(F)F)c3)C(=O)[C@H]12 | 0.002 µM | 0.007 µM | 520 nM | 23% | 44% | 50 nM |  |  | 
12 | CC12C[C@H](O)[C@](C)(O1)[C@@H]1C(=O)N(c3ccc(C#N)c(I)c3)C(=O)[C@@H]12 (single isomer, unassigned) | 0.008 µM | 0.01 µM |  |  |  |  |  |  | 
13 | CC(C)NC(=O)N[C@@H]1C[C@]2(C)O[C@]1(C)[C@@H]1C(=O)N(c3ccc(C#N)c(C(F)(F)F)c3)C(=O)[C@@H]12 | 0.031 µM | 0.06 µM | 60000 nM | 56% | 115% | 8300 nM | < 0.01 |  | 
